The source of these data is article PMC6360136 (Investigational new drugs, 2018).

What all share (type): cell-based, human
Experiment [1] relates to VEGF-A secretion in PANC-1 and EC46 cells. The experiment can be described thus: VEGF-A AlphaLISA. The following applies: 12 h. Background: In Alpha technology, singlet oxygen from a donor bead excites a nearby acceptor bead.
Experiment [2] deals with EC68 cells. The experiment can be described thus: Cell viability assay. The conditions noted are these: EC68 primary pancreatic cancer cells, MTT, 48 h.
The test system of experiment [3] is EC46 cells. The experiment can be described thus: Cell viability assay. The conditions noted are these: EC46 primary pancreatic cancer cells, MTT, 48 h.
Experiment [4] concerns RTKs (EGFR, Met, IGF-1Rβ) in PANC-1 and EC46 cells. The experiment is described as follows: Immunoblot analysis of receptor tyrosine kinases. The conditions noted are these: 24 h. The method, boiled down:
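PANC-1 and EC46 cells were seeded at 200,000/well and attached overnight. Medium was renewed with the test compound or EtOH control added. Whole-cell lysates were taken at 24 h in phosphatase-safe buffer and protein was quantified by BCA. Equal protein was resolved on 4–12% SDS-PAGE and transferred to PVDF. Blots were probed for EGFR, Met, IGF-1Rβ and β-actin, with chemiluminescent detection.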
A general note: Immunoblotting shows a protein as a band on a membrane.

As a reminder, the GI50 is the concentration giving 50% growth inhibition. For `CC[C@H](C)[C@@H]1C(=O)N2CCC[C@@H]2C(=O)O[C@H](C(C)(C)C)C[C@@H](C)C[C@@H](O)C(C)(C)C2=N[C@H](CCC(=O)N[C@@H](Cc3ccc(OC)cc3)C(=O)N(C)[C@@H](C)C(=O)N1C)CS2` [Apra S10, apratoxin S10], the “effect on VEGF-A secretion” value in experiment [1] is “inhibited the secretion of VEGF-A at low nanomolar to subnanomolar concentrations”. The GI50 in experiment [2] came to 350 pM; in experiment [3], 320 pM. Further, the “effect on RTKs” value in experiment [4] is recorded as “potently downregulated various RTKs”.
